pKi: −log10 of the molar value.
Experiments:
ATP-citrate synthase [1] = molecular target: T1, ATP-citrate synthase (Rattus norvegicus, UniProt P16638); experiment: Inhibitory activity against rat ATP-citrate lyase activity by the […] dehydrogenase catalyzed reduction of oxaloacetate by NADH.
T1 sequence (P16638 whole entry): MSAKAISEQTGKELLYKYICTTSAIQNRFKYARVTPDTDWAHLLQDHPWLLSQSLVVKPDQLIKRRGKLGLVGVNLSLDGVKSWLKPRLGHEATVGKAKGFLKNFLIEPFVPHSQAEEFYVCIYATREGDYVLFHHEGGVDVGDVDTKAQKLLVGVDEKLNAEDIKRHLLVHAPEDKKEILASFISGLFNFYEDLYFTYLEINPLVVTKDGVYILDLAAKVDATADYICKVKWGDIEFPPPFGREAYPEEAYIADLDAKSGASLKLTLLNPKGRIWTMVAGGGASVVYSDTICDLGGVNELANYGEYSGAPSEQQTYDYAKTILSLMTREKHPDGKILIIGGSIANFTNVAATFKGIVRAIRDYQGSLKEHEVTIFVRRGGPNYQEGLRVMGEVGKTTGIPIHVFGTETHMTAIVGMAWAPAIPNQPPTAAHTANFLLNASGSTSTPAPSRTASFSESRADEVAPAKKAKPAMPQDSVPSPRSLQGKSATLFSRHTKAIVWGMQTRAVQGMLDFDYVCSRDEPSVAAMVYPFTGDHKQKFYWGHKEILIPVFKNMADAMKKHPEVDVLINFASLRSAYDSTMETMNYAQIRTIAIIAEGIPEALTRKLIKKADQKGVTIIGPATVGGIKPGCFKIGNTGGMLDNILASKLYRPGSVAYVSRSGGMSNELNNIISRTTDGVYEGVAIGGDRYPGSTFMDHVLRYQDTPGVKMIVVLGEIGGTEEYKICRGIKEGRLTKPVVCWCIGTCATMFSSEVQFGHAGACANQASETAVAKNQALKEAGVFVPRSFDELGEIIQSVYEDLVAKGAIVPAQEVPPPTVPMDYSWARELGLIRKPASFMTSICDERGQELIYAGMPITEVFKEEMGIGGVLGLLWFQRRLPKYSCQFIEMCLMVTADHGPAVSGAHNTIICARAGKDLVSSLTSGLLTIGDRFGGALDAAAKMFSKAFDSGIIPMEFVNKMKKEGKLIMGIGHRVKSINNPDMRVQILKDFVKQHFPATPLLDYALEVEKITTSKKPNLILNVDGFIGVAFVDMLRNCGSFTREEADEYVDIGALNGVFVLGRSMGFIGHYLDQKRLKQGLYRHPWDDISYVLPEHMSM
Summary of the method: (§1)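 Purified rat ACL or recombinant human ACL was assayed by coupling oxaloacetate formation to malate dehydrogenase reduction with NADH. Buffer: Tris 100 mM pH 8.0, MgCl2 10 mM, KCl 10 mM, DTT 10 mM, plus ATP and NADH. CoA was 200 μM, and citrate was added to 100 μM (its Km) to start the reaction. A340 decrease was followed over 20 min. Ki came from fitting v = Vmax/(2 + [I]/Ki), assuming citrate-competitive inhibition.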

ATP-citrate synthase [2] = molecular target: T2, ATP-citrate synthase (Homo sapiens, UniProt P53396); experiment: (§2) Inhibitory activity against human recombinant ATP-Citrate Lyase activity was measured by the […] dehydrogenase catalyzed reduction of oxaloacetate by NADH; summary of the method: as §1
T2 sequence (P53396 whole entry): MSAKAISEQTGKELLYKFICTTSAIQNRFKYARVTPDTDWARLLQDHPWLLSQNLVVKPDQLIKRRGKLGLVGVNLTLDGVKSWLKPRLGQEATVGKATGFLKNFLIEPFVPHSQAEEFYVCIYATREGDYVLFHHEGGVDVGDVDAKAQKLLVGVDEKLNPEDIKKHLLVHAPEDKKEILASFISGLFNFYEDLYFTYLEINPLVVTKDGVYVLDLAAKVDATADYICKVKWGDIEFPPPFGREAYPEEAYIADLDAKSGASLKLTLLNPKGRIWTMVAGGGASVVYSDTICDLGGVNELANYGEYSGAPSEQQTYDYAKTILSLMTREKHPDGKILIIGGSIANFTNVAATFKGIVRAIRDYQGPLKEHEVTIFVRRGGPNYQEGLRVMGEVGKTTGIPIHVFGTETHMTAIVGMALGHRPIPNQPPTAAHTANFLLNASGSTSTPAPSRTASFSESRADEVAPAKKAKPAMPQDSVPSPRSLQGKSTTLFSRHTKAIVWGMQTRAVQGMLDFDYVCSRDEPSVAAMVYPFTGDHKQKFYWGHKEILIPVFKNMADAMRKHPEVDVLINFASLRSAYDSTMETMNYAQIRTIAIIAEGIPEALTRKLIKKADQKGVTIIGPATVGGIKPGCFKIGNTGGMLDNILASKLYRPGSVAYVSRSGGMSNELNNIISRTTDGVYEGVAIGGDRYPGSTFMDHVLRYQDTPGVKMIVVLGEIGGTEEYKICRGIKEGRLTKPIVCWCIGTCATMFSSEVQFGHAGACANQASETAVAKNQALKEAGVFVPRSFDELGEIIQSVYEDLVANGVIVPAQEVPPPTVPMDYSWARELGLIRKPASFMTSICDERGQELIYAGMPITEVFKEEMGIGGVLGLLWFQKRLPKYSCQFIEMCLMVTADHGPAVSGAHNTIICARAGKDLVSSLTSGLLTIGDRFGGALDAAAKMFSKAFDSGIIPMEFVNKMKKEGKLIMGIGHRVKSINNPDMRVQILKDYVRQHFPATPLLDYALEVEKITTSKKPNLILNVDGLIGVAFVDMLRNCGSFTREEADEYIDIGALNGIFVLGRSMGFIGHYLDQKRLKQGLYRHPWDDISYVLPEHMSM

HepG2 [3] = experiment: Percent control of ATP levels in human hepatoma cell line, HepG2 at 1000 uM concentration; type: functional
Summary of the method: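 Serum-starved HepG2 cells (grown to 80–90% confluence in DMEM/10% FCS, then overnight without serum) were exposed to vehicle or compound at the stated final concentration for 2.5 h. Cellular ATP was then measured as a toxicity check and expressed as % of vehicle control.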

ATP-citrate synthase [4] = molecular target: T1, ATP-citrate synthase; experiment: Inhibition of recombinant ATP-Citrate Lyase activity as […] dehydrogenase catalyzed reduction of oxaloacetate by NADH; settings: in the assay text read “purified rat ATP-Citrate Lyase” for “recombinant ATP-Citrate Lyase”; summary of the method: as §1
HepG2 [5] = experiment: Percent reduction of cholesterol synthesis in human hepatoma cell line, HepG2 at 1000 uM concentration; type: functional; set-up: scale not given: the % may be the effect or the level left
Summary of the method: (§3)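 HepG2 cells were grown in DMEM with Hepes, bicarbonate, glutamine and 10% FCS to 80–90% confluence, then kept overnight serum-free. Vehicle or compound was added at the stated final concentration for 2.5 h. ³H2O (71 μCi/mmol) was present for the final 90 min. Synthesis rates came from ³H incorporated into cellular cholesterol or fatty acids, relative to vehicle control.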

HepG2 [6] = experiment: Percent reduction of fatty acid synthesis in human hepatoma cell line, HepG2 at 1000 uM concentration; type: functional; set-up: scale not given: the % may be the effect or the level left; summary of the method: as §3
ATP-citrate synthase [7] = molecular target: T2, ATP-citrate synthase; experiment: Inhibitory activity against human recombinant ATP-Citrate Lyase was measured by the […] dehydrogenase catalyzed reduction of oxaloacetate by NADH; summary of the method: as §1
[8] = molecular target: T3, ATP-citrate synthase (Homo sapiens) (UniProt P53396); experiment: as §2; settings: concentration not given here; summary of the method: as §1
T3 sequence (whole entry): T2 sequence (P53396 whole entry)

SMILES | pKi (ATP-citrate synthase [1]) | also measured
O=C(O)CC(O)(CSCCCCCC(=O)c1ccc(Cl)cc1Cl)C(=O)O (stereo unspecified) | 3.89 | 
O=C(O)CC(CSCCCCC[S+]([O-])c1ccc(Cl)cc1Cl)C(=O)O (stereo unspecified) | 3.88 | 
O=C(O)CC(O)(CSCCCCCc1ccc(-c2ccccc2)cc1)C(=O)O (stereo unspecified) | 3.65 | 
O=C(O)CC(O)(CSCCCCCCc1ccc(F)cc1)C(=O)O (stereo unspecified) | 3.92 | 
O=C(O)CC(O)(CSCCCCCCc1c(Cl)cncc1Cl)C(=O)O (stereo unspecified) |  | pKi (ATP-citrate synthase [2]): 3.92
O=C(O)CC(O)(CSCCCCCCc1ccc(Cl)cc1Cl)C(=O)O (stereo unspecified) |  | Control (HepG2 [3]): 100%; pKi (ATP-citrate synthase [4]): 5.48; Control (HepG2 [5]): 116%; Control (HepG2 [6]): 107%
O=C(O)CC(O)(CSCCCCCCc1ccccc1-c1ccccc1)C(=O)O (stereo unspecified) | 4.74 | 
O=C(O)CC(O)(CSCCCC/C=C\c1ccc(Cl)cc1Cl)C(=O)O (stereo unspecified) | 5.13 | 
O=C(O)CC(O)(CSCCCCCCCCCc1ccc(Cl)cc1Cl)C(=O)O (stereo unspecified) | 3.52 | 
O=C(O)CC(O)(CSCCCCCCc1cccc(Cl)c1Cl)C(=O)O (stereo unspecified) | 5.14 | 
O=C(O)CC(O)(CSCCCCCCc1ccccc1)C(=O)O (stereo unspecified) |  | pKi (ATP-citrate synthase [4]): 3.15; pKi (ATP-citrate synthase [7]): 3.49
O=C(O)CC(O)(CSCCCCCNc1ccc(Cl)cc1Cl)C(=O)O (stereo unspecified) | 4.92 | 
O=C(O)CC(O)(CSCCCCCCc1ccccc1[N+](=O)[O-])C(=O)O (stereo unspecified) |  | pKi (ATP-citrate synthase [4]): 4.12
O=C(O)CC(O)(CSCCCCCCc1ccccc1Cc1ccccc1)C(=O)O (stereo unspecified) |  | pKi (ATP-citrate synthase [4]): 4.03
O=C(O)CC(O)(CSCCCc1ccc2ccccc2c1)C(=O)O (stereo unspecified) |  | pKi (ATP-citrate synthase [2]): 3.52
O=C(O)CC(O)(CSCCCCCCc1ccc(F)cc1F)C(=O)O (stereo unspecified) |  | pKi (ATP-citrate synthase [4]): 3.57
O=C(O)CC(O)(CSCCCc1ccc(Cl)cc1Cl)C(=O)O (stereo unspecified) |  | pKi (ATP-citrate synthase [4]): 3.41
O=C(O)CC(O)(CCSCCCCCc1ccc(Cl)cc1Cl)C(=O)O (stereo unspecified) | 5.54 | 
O=C(O)CC(O)(CSCc1ccc(Cl)cc1Cl)C(=O)O (stereo unspecified) | 3.39 | 
O=C(O)CC(O)(CSCCCCCCc1ccc(O)cc1)C(=O)O (stereo unspecified) | 3.38 | 
O=C(O)CC(O)(CSCCCCCCc1ccccn1)C(=O)O (stereo unspecified) |  | inhibition [8]: 30%
O=C(O)CC(O)(CSCCCCCCc1ccccc1Cl)C(=O)O (stereo unspecified) | 4.16 | 
O=C(O)CC(O)(CSCCCCCCc1ccc(Cl)c(Cl)c1)C(=O)O (stereo unspecified) | 3.96 | 
O=C(O)CC(O)(CSCCCCCCc1ccc(-c2ccccc2)cc1)C(=O)O (stereo unspecified) | 4.42 | 
O=C(O)CC(O)(CSCCCC/C=C/c1ccc(Cl)cc1Cl)C(=O)O (stereo unspecified) | 4.48 | 
O=C(O)CC(O)(CC(=O)CCCCCc1ccc(Cl)cc1Cl)C(=O)O (stereo unspecified) | 4.60 | 
O=C(O)CC(O)(CSCCCCCCc1cccc(Cl)c1)C(=O)O (stereo unspecified) | 3.82 | 

Source: ChEMBL document CHEMBL1129688, “ATP-citrate lyase as a target for hypolipidemic intervention. Design and synthesis of 2-substituted butanedioic acids as novel, potent inhibitors of the enzyme” (J Med Chem, 1996)
